The values below come from PubChem BioAssay.

A number with no mark means an inactive call. Inconclusive results are not listed. Active and inactive are the calls of the source.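 How the source made its calls, unless noted: active means viability increase at or above a cutoff of the median across tested compounds plus 3 SD (cut at about 8.5% in these data, passing the limit was not always enough); inconclusive means some gains above the cutoff, reason not given; inactive means the rest.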

A short description of assay [1]: S. cerevisiae growth inhibition in permissive medium (OD615), pilot counter-assay for S. cerevisiae lifespan shortening project, permissive growth control (AID 705;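 active means growth inhibition above 25% in both replicates, a cutoff set 3 SD above the mean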). The conditions noted are these: OD615, 24 h, at 10 µM, hits give high values. A digest of the protocol: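 System – S. cerevisiae with engineered DeaD lifespan system · Buffer or medium – SC raffinose/galactose permissive medium · Schedule – cells pre-grown 4 h, then 24 h compound exposure, 30 °C humidified · Technique – culture turbidity as optical density at 615 nm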

Assay [2] can be described thus: S. cerevisiae growth inhibition in restrictive medium, OD615, pilot screen, restrictive growth control, yeast lifespan reduction project (AID 706;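 active means growth inhibition above a set limit, 3 SD over mean compound inhibition, in both replicates, cut at about 43% in these data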;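 further: modified DeaD lifespan yeast strain shifted to restrictive glucose medium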). The conditions noted are these: OD615, 48 h, at 10 µM, hits give high values. Summed up:
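Material: engineered S. cerevisiae DeaD strain / Medium: glucose-based CSMM-D restrictive medium / Compound: single dose of 10 µM compound final, 0.25% DMSO / Timing: 4 h pre-incubation, 48 h exposure at 30 °C / Technique: OD615 absorbance reading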

Assay [3] in a line: doxorubicin toxicity protection in MRP-1 cells – H69AR cells, CellTiter-Glo, duplicate, MRP-1 activator project, pilot screen (AID 807).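 Further: compound pretreatment 18-22 h then 72 h combined with doxorubicin; 0% = doxorubicin alone and 100% = vehicle without doxorubicin.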 The conditions noted are these: H69AR viability with doxorubicin, CellTiter-Glo luminescence; at 10 µM; hits give high values.
A short description of assay [4]: viability of HCT116 without oncogenic beta-catenin – human colon tumor cells, pilot screen (AID 823;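 active means cell viability at or below a set limit in both duplicate runs, the limit being the all-compound median minus 4 SD, cut at about 23% in these data, passing the limit was not always enough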;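 further: 0% = wells killed by 20 µM Hyamine and 100% = untreated DMSO cell wells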). The conditions noted are these: HCT116 beta-catenin knockout viability, CellTiter-Glo, 60 h; at 10 µM; hits give low values. A general note: In ATP-based viability assays light output follows the ATP content of the culture.
Assay [5] in a line: viability of PTEN-null HCT116 cells – cell-based, HCT116 clonal line, CellTiter-Glo, pilot screen (AID 824;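 active means viability at or below 27.92% in each of two runs, the all-compound median minus 4 SD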;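 further: 0% = 20 µM Hyamine control and 100% = vehicle cell control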). The conditions noted are these: HCT116 PTEN-deleted viability, 60 h, at 10 µM, hits give low values.
A short description of assay [6]: RAM pathway blockade in budding yeast – dse1pr::URA3 reporter, 5-FOA selection, pilot screen (AID 869;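 active means inhibition over a set limit, the all-compound mean plus 3 SD, in both replicate runs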;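 further: 0% = DMSO wells with no growth and 100% = 10 µM 1-NA-PP1 with full growth; RAM network block rescues cells from 5-FOA so hits raise OD615 growth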). The conditions noted are these: S. cerevisiae dse1pr::URA3 5-FOA growth, OD615, 2 d; at 10 µM; hits give high values; strain carries analog-sensitive mutant Cbk1 kinase.
The nature of assay [7]: RAM signaling pathway blockade in yeast – S. cerevisiae, Pdr1DBD-CYC8 efflux-inhibited sensitized strain, primary screen (AID 1298;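 active means RAM network inhibition above 8.4% in each of two replicates, 3 SD over the compound average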;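 further: 0% = DMSO untreated cells without growth and 100% = 10 µM 1-NA-PP1 full growth; higher means more yeast growth rescued from 5-FOA killing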). The conditions noted are these: S. cerevisiae cbk1-as DSE1-URA3 strain, 5-FOA growth OD615, 2 d; at 50 µM; hits give high values.

For the molecule `CCN1C(=O)C(O)(CC(=O)c2ccc3c(c2)OCCO3)c2ccccc21` (stereo not drawn), the growth inhibition in assay [1] was -0.735%; in assay [2], -5.33%. Besides, in assay [3], the viability increase was -2.07%. Moreover, the viability (as a rule, a read-out of living cells in per cent, often relative to untreated cells) in assay [4] is 99.1%; in assay [5], 94%. Further, the inhibition – broadly, the change of the read-out against control, counted positive when it falls – in assay [6] was 0.24%. Besides, the RAM network inhibition in assay [7] was 5.92%.
On to `CCSC1=C(C#N)C(c2ccc(F)cc2)CC(=O)N1` (stereo not drawn), for which the growth inhibition in assay [1] was 5.18%; in assay [2], -4.98%. Moreover, the viability increase in assay [3] was 1%. Also, the viability in assay [4] was 93.4%; in assay [5], 101%. The inhibition in assay [6] is 0.48%. For the same molecule, the RAM network inhibition in assay [7] is 2.29%.
Take `CCN=C(Nc1ccc2c(c1)OCO2)SC1CC(=O)N(c2ccccc2F)C1=O` (stereo not drawn): the values for the growth inhibition in assay [1] and in assay [2] were -4.17% and -8.21%, respectively. Further, in assay [3], the viability increase was -1.9%. In addition, the viability is 97% in assay [4] and 95.9% in assay [5]. For the same molecule, the inhibition in assay [6] is 3.15%. For the same molecule, in assay [7], the RAM network inhibition was 10.8%.
For `CCOC(=O)Nc1sc(NS(=O)(=O)c2ccccc2)nc1C`, the growth inhibition is -10.4% in assay [1] and 3.58% in assay [2]. In assay [3], the viability increase is -0.61%. Moreover, the results for the viability in assay [4] and in assay [5] were 105% and 104%, respectively. Further, in assay [6], the inhibition was 0.295%. In addition, the RAM network inhibition in assay [7] was 2.87%.
As to `Nc1nc(SCC(=O)OCc2ccccc2)[nH]c(=O)c1NC(=O)c1ccco1`, the growth inhibition is -8.4% in assay [1] and -11.7% in assay [2]. In assay [3], the viability increase was -1.48%. In addition, the figures for the viability in assay [4] and in assay [5] were 101% and 98.7%, respectively. Also, the inhibition in assay [6] was 1.36%. In addition, the RAM network inhibition in assay [7] is -0.54%.
In the case of `O=C(c1ccc(CS(=O)(=O)c2c(Cl)cccc2Cl)o1)N1CCCC1`, the growth inhibition is -1.83% in assay [1] and -21% in assay [2]. For the same molecule, in assay [3], the viability increase was -1.96%. The viability in assay [4] was 103%; in assay [5], 93.2%. Further, the inhibition in assay [6] was 2.21%. In assay [7], the RAM network inhibition is -0.84%.
For the molecule `O=C(CCCCn1c(=O)[nH]c2ccccc2c1=O)NCCc1c[nH]c2ccccc12`, the growth inhibition in assay [1] is -16.7%; in assay [2] it was -25.8%. In addition, the viability increase in assay [3] is -4.05%. The results for the viability in assay [4] and in assay [5] were 93.5% and 93.7%, respectively. For the same molecule, the inhibition in assay [6] is 0.945%. Further, the RAM network inhibition in assay [7] is 4.06%.
In the case of `Nc1nc(NC(=O)c2ccco2)nn1-c1ccccc1`, the growth inhibition was -11.7% in assay [1] and 1.96% in assay [2]. Further, in assay [3], the viability increase is -2.61%. Moreover, the viability in assay [4] was 93.8%; in assay [5] it was 98.6%. Moreover, the inhibition in assay [6] was -0.025%. The RAM network inhibition in assay [7] is 5.17%.
Turning to `O=C1O/C(=C\C(=O)N2CCOCC2)c2ccccc21`, the growth inhibition in assay [1] is -2.53%; in assay [2], 2.46%. For the same molecule, in assay [3], the viability increase was -1.56%. Also, the results for the viability in assay [4] and in assay [5] were 94.5% and 99.2%, respectively. Besides, the inhibition in assay [6] was 2.46%. In addition, the RAM network inhibition in assay [7] is 4.69%.
As for `Cc1cccn2c(=O)c3cc(C(=O)NCCN4CCOCC4)c(=N)n(CCc4ccccc4)c3nc12`, the figures for the growth inhibition in assay [1] and in assay [2] were -0.895% and -4.73%, respectively. The viability increase in assay [3] was -5.8%. The viability is 5.75% (active) in assay [4] and 12.8% (active) in assay [5]. Besides, the inhibition in assay [6] is 1.02%. Moreover, in assay [7], the RAM network inhibition is 2.73%.
On to `CCN1C(=O)c2ccccc2S(=O)c2ccc(C(=O)NCc3ccccn3)cc21` (stereo not drawn), for which the results for the growth inhibition in assay [1] and in assay [2] were -1.77% and -3.51%, respectively. Also, in assay [3], the viability increase was -0.87%. Moreover, the viability in assay [4] was 105%; in assay [5] it was 95.7%. For the same molecule, in assay [6], the inhibition is 1.95%. The RAM network inhibition in assay [7] was -2.39%.
Consider `Cc1cccc(C)c1OCC(O)Cn1ccnc1C` (stereo not drawn), for which the growth inhibition in assay [1] was 1.01%; in assay [2] it was 0.215%. Further, the viability increase in assay [3] is -1.6%. Further, the viability in assay [4] is 81.1%; in assay [5], 84.7%. In assay [6], the inhibition is 1.08%. Besides, the RAM network inhibition in assay [7] was -0.1%.
On to `O=C(COc1ccccc1)NCc1nnc(SCC(=O)Nc2nccs2)n1-c1ccccc1`, for which the growth inhibition was -10.1% in assay [1] and -4.89% in assay [2]. Moreover, the viability increase in assay [3] is -1.46%. The viability in assay [4] and in assay [5] was 101% each time. Also, the inhibition in assay [6] is 2.13%. Moreover, the RAM network inhibition in assay [7] was 4.48%.
For the molecule `CCOC(=O)c1ccc2ncc(C(=O)OCC)c(NCCCN3CCOCC3)c2c1`, the results for the growth inhibition in assay [1] and in assay [2] were -4.12% and 8.23%, respectively. Further, the viability increase in assay [3] was -5.66%. Moreover, the figures for the viability in assay [4] and in assay [5] were 81.2% and 84.5%, respectively. Moreover, in assay [6], the inhibition is 0.495%. Moreover, the RAM network inhibition in assay [7] is 0.57%.
With `O=C(CN1CCN(Cc2ccc(F)cc2)C1=O)NCc1cccs1`, the growth inhibition was -6.23% in assay [1] and -1.7% in assay [2]. For the same molecule, the viability increase in assay [3] was 1.33%. Moreover, the results for the viability in assay [4] and in assay [5] were 99.5% and 94.1%, respectively. The inhibition in assay [6] is 0.97%. The RAM network inhibition in assay [7] is 2.12%.
As to `Clc1ccc2nc3ccccn3c2c1`, the growth inhibition is -6.63% in assay [1] and -5.02% in assay [2]. Besides, the viability increase in assay [3] was -4.02%. Moreover, the viability is 109% in assay [4] and 106% in assay [5]. In addition, the inhibition in assay [6] is 1.56%. In addition, the RAM network inhibition in assay [7] is 2.48%.
On to `COc1ccccc1CNC(=O)COC(=O)c1ccc(NC(N)=O)cc1`, for which the results for the growth inhibition in assay [1] and in assay [2] were -12.7% and -13.7%, respectively. In addition, in assay [3], the viability increase is -0.98%. Besides, the results for the viability in assay [4] and in assay [5] were 96.5% and 97.9%, respectively. For the same molecule, the inhibition in assay [6] was 0.56%. The RAM network inhibition in assay [7] was 5.2%.
As for `FC(F)Sc1ccc(Nc2ncnc3nc[nH]c23)cc1`, the results for the growth inhibition in assay [1] and in assay [2] were 16.9% and 57.8% (active), respectively. Also, the viability increase in assay [3] was -1.54%. Also, the values for the viability in assay [4] and in assay [5] were 92.8% and 90.5%, respectively. Further, the inhibition in assay [6] was 1.23%. Also, the RAM network inhibition in assay [7] was 4.41%.
Regarding `CCCCOC(=O)Nc1ccccc1C(N)=O`, the growth inhibition in assay [1] is -16.1%; in assay [2], -13%. Besides, the viability increase in assay [3] is 0.35%. The viability is 95.3% in assay [4] and 102% in assay [5]. In assay [6], the inhibition was 1.07%. In addition, in assay [7], the RAM network inhibition was 1.72%.
As for `CCOC(=O)Nc1ccc2c(c1)N(C(=O)N(C)C)c1ccccc1CC2`, the results for the growth inhibition in assay [1] and in assay [2] were -8.91% and -0.49%, respectively. Also, the viability increase in assay [3] was -1.82%. The viability was 96.8% in assay [4] and 96% in assay [5]. Besides, the inhibition in assay [6] was -0.31%. Besides, the RAM network inhibition in assay [7] was 2.67%.
Turning to `CCn1c2ccccc2c2nnc(SCC(=O)c3ccccc3)nc21`, the growth inhibition in assay [1] is -1.37%; in assay [2], 13.5%. Also, in assay [3], the viability increase is -2.35%. Also, the figures for the viability in assay [4] and in assay [5] were 94.8% and 90.7%, respectively. The inhibition in assay [6] was 2.33%. In assay [7], the RAM network inhibition was 6.1%.
Consider `O=C(CN1C(=O)CCC1=O)Nc1nc2c(F)cc(F)cc2s1`, for which the growth inhibition in assay [1] is -23%; in assay [2], -18.8%. In addition, the viability increase in assay [3] was -0.91%. For the same molecule, the viability in assay [4] is 99.4%; in assay [5], 92.5%. In addition, in assay [6], the inhibition was 1.6%. In addition, the RAM network inhibition in assay [7] was 1.49%.
Regarding `CCOC(=O)C1CCN(C(c2cccc(OC)c2)c2sc3nc(C)nn3c2O)CC1` (stereo not drawn), the growth inhibition was -2.67% in assay [1] and -6.39% in assay [2]. For the same molecule, the viability increase in assay [3] is -1.96%. Moreover, the values for the viability in assay [4] and in assay [5] were 94.2% and 95.9%, respectively. Also, the inhibition in assay [6] was 0.11%. The RAM network inhibition in assay [7] was -0.51%.
As for `Cn1c(C(=O)NCCc2ccsc2)cc2c(=O)n(C)c3ccccc3c21`, the growth inhibition in assay [1] is -13.2%; in assay [2], -8.68%. Moreover, the viability increase in assay [3] is -4.49%. The viability is 105% in assay [4] and 92.2% in assay [5]. Moreover, the inhibition in assay [6] is 2.64%. The RAM network inhibition in assay [7] is 4.41%.
